This is an account of results in ChEMBL document CHEMBL1124126, “Terminal bifunctional retinoids. Synthesis and evaluations related to cancer chemopreventive activity” (1988).

For one experiment, the species on record is Gallus gallus. The experiment can be described thus: Relative percent binding to cellular retinoic acid binding protein (CRABP) in chick embryo skin. The essentials: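 Competition of unlabeled retinoid with [3H]retinoic acid for binding to CRABP from chick embryo skin. Inhibition caused by a 100-fold molar excess of unlabeled retinoic acid defined as 100%.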

For a further experiment, the system named is F9. The experiment can be described thus: Ability to induce differentiation of mouse F9 embryonal carcinoma cells. As to conditions: read-out: ED50 (the source's name). The format is functional. The essentials:
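Mouse F9 embryonal carcinoma cells grown at 1 × 10^5 cells/mL for 4 days with or without retinoid at 10^-7 to 10^-11 M. Harvest fluid mixed with 0.13 μM plasminogen, 0.3 mM H-D-Val-Leu-Lys-p-NA, 0.1% Tween 80 and fibrinogen fragments in Tris·HCl pH 7.5. Incubated 4 h at 25 °C, p-nitroaniline read at 405 nm. Triplicate mean absorbances plotted semilog against molarity; ED50 taken at midpoint between maximal and minimal absorbance.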

On to `CCNC(=O)/C(C(=O)O)=C(C)/C=C/C=C(C)/C=C/C1=C(C)CCCC1(C)C`, for which the RA in the experiment filed under Gallus gallus worked out at 55%. Moreover, the EC50 in the experiment with F9 stood at 0.5 nM.
The corresponding values for `CCNC(=O)/C(C(=O)OCC)=C(C)/C=C/C=C(C)/C=C/C1=C(C)CCCC1(C)C` are 0% and 6 nM.
As to `CC1=C(/C=C/C(C)=C/C=C/C(C)=C/C(=O)O)C(C)(C)CCC1` [TRETINOIN], the RA in the experiment listed under Gallus gallus amounted to 100%. Also, the EC50 with F9 came to 0.1 nM.
For `CCNC(=O)\C(C(=O)O)=C(C)/C=C/C=C(C)/C=C/C1=C(C)CCCC1(C)C`, the RA in the experiment listed under Gallus gallus worked out at 55%. The EC50 in the experiment on F9 was found to be 0.6 nM.
As for `CC(/C=C/C=C(C)/C=C/C1=C(C)CCCC1(C)C)=C(C(=O)O)C(=O)O`, the RA in the experiment listed under Gallus gallus is 65%. In the experiment on F9, the EC50 is 0.5 nM.
On the same counts, the results for `CC1=C(/C=C/C(C)=C/C=C/C(C)=C\C(=O)O)C(C)(C)CCC1` [ISOTRETINOIN] are 100% and 0.3 nM.
On the same counts, the results for `CCOC(=O)C(C(=O)OCC)=C(C)/C=C/C=C(C)/C=C/C1=C(C)CCCC1(C)C` are 0% and 4.5 nM.
On the same counts, the results for `CCNC(=O)\C(C(=O)OCC)=C(C)/C=C/C=C(C)/C=C/C1=C(C)CCCC1(C)C` are 0% and 6 nM.
As for `CCOC(=O)/C(C(=O)O)=C(C)/C=C/C=C(C)/C=C/C1=C(C)CCCC1(C)C`, the RA in the experiment listed under Gallus gallus stood at 90%. Also, the EC50 in the experiment on F9 came to 1 nM.
